The results in this text go back to BindingDB's records for doi:10.1021/jm9704199 (Dupont Pharmaceuticals, 1998).

The test concerns the target Human immunodeficiency virus type 1 protease (Human immunodeficiency virus 1, UniProt Q72874). As to the kind of experiment: Inhibition of HIV protease, measured by assaying the cleavage of a fluorescent peptide substrate using HPLC. The procedure, abridged: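 HIV-1 protease activity followed as cleavage of a fluorescent peptide substrate, with products resolved and quantified by HPLC; Ki values reported.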

The structures appear in SMILES notation.

What is called Ki is the dissociation constant of the complex between target and ligand, obtained from inhibition or displacement. Turning to `CCCC(N=O)c1cccc(CN2C(=O)N(Cc3cccc(C(CCC)N=O)c3)[C@H](Cc3ccccc3)[C@H](O)[C@@H](O)[C@H]2Cc2ccccc2)c1` (some centres not stated), the affinity, expressed as Ki, was 0.031 nM.

`CCC(N=O)c1cccc(CN2C(=O)N(Cc3cccc(C(CC)N=O)c3)[C@H](Cc3ccccc3)[C@H](O)[C@@H](O)[C@H]2Cc2ccccc2)c1` (stereo partly drawn) [(4R,5S,6S,7R)-4,7-dibenzyl-5,6-dihydroxy-1,3-bis({3-[1-(hydroxyimino)propyl]phenyl}methyl)-1,3-diazepan-2-one] returned an inhibition constant (Ki) of 0.031 nM.
